Test results as given in publication PMC3466776 (Biochemistry, 2012).

Assays:
[1] = read-out: Kd for Ca^2+; cited from earlier work
CaM34 = CaM34 (Rattus norvegicus, UniProt P0DP29, D130A/D94A); test: Stopped-flow Ca^2+ dissociation kinetics of CaM34; format: binding; details: mean ± SD of 3-8 experiments; for amplitude 2 (relative quin-2 fluorescence change), CaM34: as koff2, CaM34, 22 °C
Method in brief: (§1)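 Rat His-CaM (2 μM) with 20 μM CaCl2, alone or with 2 μM synthetic AC1 or AC8 CaMBD peptide, is mixed 1:1 with 150 μM quin-2. These are pre-mix concentrations. Buffer is 20 mM MOPS pH 7.4, 100 mM KCl, 1 mM MgCl2, at 22 °C. Quin-2 fluorescence is read with excitation at 334 nm and a 405 nm cutoff filter. Five to eight runs are averaged and fit single- or double-exponentially. A relative amplitude of 0.03 equals one Ca2+. Values are mean ± SD of ≥3 averages.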

CaM12 = CaM12 (Rattus norvegicus, UniProt P0DP29, D21A/D57A); test: Stopped-flow Ca^2+ dissociation kinetics of CaM12; format: binding; details: for amplitude 1 (relative quin-2 fluorescence change), CaM12: as koff1, CaM12, 22 °C; for amplitude 1 (relative quin-2 fluorescence change), CaM12 / amplitude 2 (relative quin-2 fluorescence change), CaM12: mean ± SD of 3-8 experiments; for amplitude 2 (relative quin-2 fluorescence change), CaM12: as koff2, CaM12, 22 °C
Method in brief: as §1

CaMWT = CaMWT (Rattus norvegicus, UniProt P0DP29); test: Stopped-flow Ca^2+ dissociation kinetics of CaMWT; format: binding; details: for number of Ca^2+ ions released, phase 1, CaMWT / number of Ca^2+ ions released, phase 2, CaMWT: 0.03 relative amplitude = one Ca^2+ ion; for amplitude 1 (relative quin-2 fluorescence change), CaMWT: as koff1, CaMWT; for amplitude 1 (relative quin-2 fluorescence change), CaMWT / amplitude 2 (relative quin-2 fluorescence change), CaMWT: mean ± SD of 3-8 experiments; for amplitude 2 (relative quin-2 fluorescence change), CaMWT: as koff2, CaMWT
Method in brief: as §1

[2] = CaM12 with peptide, single-exponential fit, 22 °C, n = 3

Row | Molecule | Kd [1] | amplitude 2 (relative quin-2 fluorescence change), CaM34 (CaM34) | amplitude 1 (relative quin-2 fluorescence change), CaM12 (CaM12) | amplitude 2 (relative quin-2 fluorescence change), CaM12 (CaM12) | number of Ca^2+ ions released, phase 1, CaMWT (CaMWT; 22 °C) | number of Ca^2+ ions released, phase 2, CaMWT (CaMWT; 22 °C) | total Ca^2+ released in measurable phases, CaMWT (CaMWT; CaMWT with peptide, 22 °C) | amplitude 1 (relative quin-2 fluorescence change), CaMWT (CaMWT; 22 °C) | amplitude 2 (relative quin-2 fluorescence change), CaMWT (CaMWT; 22 °C) | amplitude 1 (relative quin-2 fluorescence change), CaM34 (CaM34; as koff1, CaM34, 22 °C) | amplitude, single-exponential fit, CaM12 (CaM12; [2]) | rate constant, single-exponential fit, CaM12 (CaM12; [2]) | total relative amplitude, CaMWT (CaMWT; CaMWT with peptide, 22 °C) | reduction of Ca^2+ dissociation speed, C-lobe (CaMWT; if slower release from both lobes, C-lobe) | reduction of Ca^2+ dissociation speed, N-lobe (CaMWT; if slower release from both lobes, N-lobe)
1 | COc1cc(N(CC(=O)O)CC(=O)O)c2nc(COc3cc(C)ccc3N(CC(=O)O)CC(=O)O)ccc2c1 [quin-2] | ~0.06 µM |  |  |  |  |  |  |  |  |  |  |  |  |  | 
2 | GSRPQRLLWQTAVRHITEQRFIHGH [AC8-Nt] |  | 0.027 ± 0.004 | 0.017 ± 0.002 | 0.022 ± 0.06 | 1 | 1 | 2 mol | 0.029 ± 0.008 | 0.027 ± 0.007 |  |  |  |  |  | 
3 | IKPAKRMKFKTVCYLLVQLMHCRKMFKA [AC1-C1b] |  | 0.032 ± 0.007 | 0.022 ± 0.010 | 0.012 ± 0.003 | 2 | 1 | 3 mol | 0.053 ± 0.001 | 0.024 ± 0.006 |  |  |  |  |  | 
4 | YSLAAVVLGLVQSLNRQRQKQLLNE [AC8-C2b] |  |  | 0.043 ± 0.007 | 0.021 ± 0.001 | 2 | 2 | four | 0.054 ± 0.006 | 0.053 ± 0.010 | 0.049 ± 0.006 | 0.054 ± 0.004 | 7.0 ± 1.3 s^–1 | ~0.12 | 5 fold | > 60 fold
